Test results reported in ChEMBL document CHEMBL3351463, “Methyl effect in azumamides provides insight into histone deacetylase inhibition by macrocycles” (J Med Chem, 2014).
Active and inactive are the calls of the source. No cut-off for these calls is given here.

Tests used:
Histone deacetylase 11 = target: T1, Histone deacetylase 11 (Homo sapiens, UniProt Q96DB2); experiment: Inhibition of human recombinant HDAC11 using [Ac-Leu-Gly-Lys(Ac)-AMC substrate incubated for 15 to 30 mins
T1 sequence (Q96DB2 whole entry): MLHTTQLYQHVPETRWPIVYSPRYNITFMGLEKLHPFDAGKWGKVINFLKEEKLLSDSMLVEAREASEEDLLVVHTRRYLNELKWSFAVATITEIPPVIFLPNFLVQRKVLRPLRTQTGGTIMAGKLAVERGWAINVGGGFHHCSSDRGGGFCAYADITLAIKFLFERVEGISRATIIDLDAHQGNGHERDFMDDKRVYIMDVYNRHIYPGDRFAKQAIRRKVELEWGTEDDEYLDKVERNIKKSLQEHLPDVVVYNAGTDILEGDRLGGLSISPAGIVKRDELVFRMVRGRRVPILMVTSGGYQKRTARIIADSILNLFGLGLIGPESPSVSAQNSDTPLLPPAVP

[1] = target: T2, Protein deacetylase HDAC6 (Homo sapiens, UniProt Q9UBN7); experiment: Inhibition of human recombinant HDAC6 using [Ac-Leu-Gly-Lys(Ac)-AMC substrate incubated for 15 to 30 mins
T2 sequence (Q9UBN7 whole entry): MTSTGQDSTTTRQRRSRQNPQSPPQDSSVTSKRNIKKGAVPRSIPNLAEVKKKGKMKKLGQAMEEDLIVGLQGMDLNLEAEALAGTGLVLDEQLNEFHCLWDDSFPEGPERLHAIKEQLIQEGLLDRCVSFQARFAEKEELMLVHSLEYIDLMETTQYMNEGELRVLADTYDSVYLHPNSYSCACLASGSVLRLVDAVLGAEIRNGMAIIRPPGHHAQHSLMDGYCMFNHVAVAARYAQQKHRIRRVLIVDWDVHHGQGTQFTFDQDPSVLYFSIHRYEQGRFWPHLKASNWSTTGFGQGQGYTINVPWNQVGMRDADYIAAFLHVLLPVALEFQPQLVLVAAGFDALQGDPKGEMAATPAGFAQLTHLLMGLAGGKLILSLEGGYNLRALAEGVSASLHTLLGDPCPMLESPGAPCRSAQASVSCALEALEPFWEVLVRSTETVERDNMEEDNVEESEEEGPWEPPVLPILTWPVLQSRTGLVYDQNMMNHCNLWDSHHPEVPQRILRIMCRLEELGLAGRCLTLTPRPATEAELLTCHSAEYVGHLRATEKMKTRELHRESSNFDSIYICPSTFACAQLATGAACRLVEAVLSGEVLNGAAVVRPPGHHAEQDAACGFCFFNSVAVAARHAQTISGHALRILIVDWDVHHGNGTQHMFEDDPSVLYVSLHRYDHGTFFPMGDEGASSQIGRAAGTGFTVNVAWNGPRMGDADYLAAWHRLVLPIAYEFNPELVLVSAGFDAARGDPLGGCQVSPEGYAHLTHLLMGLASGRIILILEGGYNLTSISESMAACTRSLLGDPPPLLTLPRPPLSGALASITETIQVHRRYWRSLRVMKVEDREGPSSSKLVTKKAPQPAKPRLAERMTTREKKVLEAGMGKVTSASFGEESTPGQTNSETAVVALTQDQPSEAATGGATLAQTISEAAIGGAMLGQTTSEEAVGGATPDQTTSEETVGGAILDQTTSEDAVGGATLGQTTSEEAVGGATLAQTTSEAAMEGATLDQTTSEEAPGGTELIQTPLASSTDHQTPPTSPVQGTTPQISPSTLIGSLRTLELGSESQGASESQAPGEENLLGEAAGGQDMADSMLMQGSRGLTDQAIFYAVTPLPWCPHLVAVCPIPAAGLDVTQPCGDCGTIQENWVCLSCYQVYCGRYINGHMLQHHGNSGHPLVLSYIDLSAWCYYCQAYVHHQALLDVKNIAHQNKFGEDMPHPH

EB-3 = experiment: Cytotoxic activity against human EB3 cells assessed as growth inhibition up to 25 uM after 3 days by MTT assay; assay type: functional, cell-based
How it was run: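 EB-3 (EBV-infected human Burkitt's lymphoma) cells seeded at 2 × 10^4 per well in RPMI-1640 with 10% FCS and 1% penicillin/streptomycin, cultured overnight at 37 °C, 5% CO2, then given compound or DMSO vehicle. 2-fold dilution series from DMSO stocks; 3 days exposure. MTT added for 4 h, formazan dissolved in acidic 2-propanol, A570 minus 630 nm. Three experiments in duplicate.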

Histone deacetylase 3 = Histone deacetylase 3 (Homo sapiens, UniProt O15379); experiment: Inhibition of human recombinant HDAC3 using [Ac-Leu-Gly-Lys(Ac)-AMC substrate incubated for 15 to 30 mins
Histone deacetylase 8 = target: T3, Histone deacetylase 8 (Homo sapiens, UniProt Q9BY41); experiment: Inhibition of human recombinant HDAC8 using [Ac-Leu-Gly-Lys(Ac)-AMC substrate incubated for 15 to 30 mins
T3 sequence (Q9BY41 whole entry): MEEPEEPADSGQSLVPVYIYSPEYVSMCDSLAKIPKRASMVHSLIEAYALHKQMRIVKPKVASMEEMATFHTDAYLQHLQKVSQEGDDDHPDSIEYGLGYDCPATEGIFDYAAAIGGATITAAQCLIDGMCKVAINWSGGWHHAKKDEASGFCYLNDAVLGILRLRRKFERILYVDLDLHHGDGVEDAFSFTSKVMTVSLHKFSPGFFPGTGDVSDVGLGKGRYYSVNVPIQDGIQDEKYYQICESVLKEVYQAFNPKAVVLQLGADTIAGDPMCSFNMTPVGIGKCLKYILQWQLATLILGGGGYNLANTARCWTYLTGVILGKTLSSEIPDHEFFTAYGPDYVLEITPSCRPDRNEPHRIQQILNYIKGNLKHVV

Histone deacetylase 1 = Histone deacetylase 1 (Homo sapiens, UniProt Q13547); experiment: Inhibition of human recombinant HDAC1 using [Ac-Leu-Gly-Lys(Ac)-AMC substrate incubated for 15 to 30 mins
[2] = target: T4, Polyamine deacetylase HDAC10 (Homo sapiens, UniProt Q969S8); experiment: Inhibition of human recombinant HDAC10 using Ac-Arg-His-Lys(Ac)-Lys(Ac)-AMC substrate incubated for 15 to 30 mins
T4 sequence (Q969S8 whole entry): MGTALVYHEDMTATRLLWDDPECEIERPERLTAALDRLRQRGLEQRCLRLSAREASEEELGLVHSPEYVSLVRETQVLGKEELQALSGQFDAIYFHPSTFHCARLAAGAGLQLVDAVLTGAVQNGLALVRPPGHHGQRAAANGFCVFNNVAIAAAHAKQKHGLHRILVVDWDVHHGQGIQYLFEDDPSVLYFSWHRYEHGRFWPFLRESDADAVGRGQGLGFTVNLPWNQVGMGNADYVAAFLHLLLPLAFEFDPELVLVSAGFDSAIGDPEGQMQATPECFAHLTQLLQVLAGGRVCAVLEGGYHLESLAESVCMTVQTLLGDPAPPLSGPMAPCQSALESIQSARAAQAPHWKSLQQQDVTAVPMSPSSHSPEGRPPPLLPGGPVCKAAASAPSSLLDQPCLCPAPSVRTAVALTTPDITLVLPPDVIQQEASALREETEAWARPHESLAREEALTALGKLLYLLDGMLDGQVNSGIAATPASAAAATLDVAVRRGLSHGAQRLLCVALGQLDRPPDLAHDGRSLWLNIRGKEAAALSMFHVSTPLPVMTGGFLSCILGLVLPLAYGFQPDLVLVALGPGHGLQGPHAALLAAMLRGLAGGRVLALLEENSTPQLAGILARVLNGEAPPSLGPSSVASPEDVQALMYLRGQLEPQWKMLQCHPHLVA

Histone deacetylase 2 = Histone deacetylase 2 (Homo sapiens, UniProt Q92769); experiment: Inhibition of human recombinant HDAC2 using [Ac-Leu-Gly-Lys(Ac)-AMC substrate incubated for 15 to 30 mins
[3] = target: T5, Protein deacetylase HDAC6 (Homo sapiens) (UniProt Q9UBN7); experiment: Inhibition of human recombinant HDAC6 at 20 uM using [Ac-Leu-Gly-Lys(Ac)-AMC substrate incubated for 15 to 30 mins
T5 sequence (whole entry): T2 sequence (Q9UBN7 whole entry)
How it was run: (§1)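 Recombinant human enzyme (HDAC6 2.4 ng/μL; HDAC8 0.2 ng/μL final) in pH 8.0 Tris buffer with BSA. Ac-Leu-Gly-Lys(Ac)-AMC substrate at 20 μM for HDAC6 and 200 μM for HDAC8. Incubated 30 min at 37 °C, then trypsin development 15–30 min at room temperature. Fluorescence read at ex 360/em 460 nm.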

[4] = target: T6, Histone deacetylase 8 (Homo sapiens) (UniProt Q9BY41); experiment: Inhibition of human recombinant HDAC8 at 20 uM using [Ac-Leu-Gly-Lys(Ac)-AMC substrate incubated for 15 to 30 mins; how it was run: as §1
T6 sequence (whole entry): T3 sequence (Q9BY41 whole entry)

[5] = Cytotoxic activity against human EB3 cells after 3 days by MTT assay; assay type: functional; details: EB-3, 72 h
How it was run: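 EBV-infected human Burkitt's lymphoma EB-3 cells seeded at 2 × 10^4 cells/well in RPMI-1640 with 10% FCS and 1% penicillin/streptomycin, cultured overnight at 37 °C, 5% CO2. Compounds added as 2-fold dilution series from DMSO stocks, top final concentration 50 or 100 μM; DMSO vehicle control. After 3 days, MTT added for 4 h. Formazan dissolved in acidic 2-propanol, A570 read minus A630. Three experiments in duplicate.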

Sequence of Histone deacetylase 1 (Q13547 whole entry): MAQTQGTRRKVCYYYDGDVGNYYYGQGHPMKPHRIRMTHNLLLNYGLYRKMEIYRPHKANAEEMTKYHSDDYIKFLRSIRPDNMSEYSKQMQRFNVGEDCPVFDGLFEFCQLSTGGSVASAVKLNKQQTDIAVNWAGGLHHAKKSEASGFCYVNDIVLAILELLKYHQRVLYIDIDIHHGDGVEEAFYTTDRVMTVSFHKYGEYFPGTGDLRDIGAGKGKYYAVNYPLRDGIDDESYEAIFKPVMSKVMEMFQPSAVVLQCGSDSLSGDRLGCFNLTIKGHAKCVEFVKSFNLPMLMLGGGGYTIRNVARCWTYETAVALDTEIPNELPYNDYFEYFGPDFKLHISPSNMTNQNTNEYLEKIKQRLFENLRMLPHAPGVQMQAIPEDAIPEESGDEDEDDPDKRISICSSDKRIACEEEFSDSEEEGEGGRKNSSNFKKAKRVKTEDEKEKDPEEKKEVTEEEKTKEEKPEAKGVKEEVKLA
Sequence of Histone deacetylase 3 (O15379 whole entry): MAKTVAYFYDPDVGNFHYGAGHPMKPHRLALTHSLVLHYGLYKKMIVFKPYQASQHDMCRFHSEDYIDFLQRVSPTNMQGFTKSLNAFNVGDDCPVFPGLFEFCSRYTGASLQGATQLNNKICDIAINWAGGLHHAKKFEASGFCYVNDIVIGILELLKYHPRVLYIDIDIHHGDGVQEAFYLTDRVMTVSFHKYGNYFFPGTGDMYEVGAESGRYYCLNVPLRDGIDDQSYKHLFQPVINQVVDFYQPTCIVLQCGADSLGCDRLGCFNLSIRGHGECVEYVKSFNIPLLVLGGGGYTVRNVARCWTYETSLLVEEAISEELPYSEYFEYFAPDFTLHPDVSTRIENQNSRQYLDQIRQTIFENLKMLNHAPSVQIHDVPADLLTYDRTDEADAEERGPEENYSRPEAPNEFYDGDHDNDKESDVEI
Sequence of Histone deacetylase 2 (Q92769 whole entry): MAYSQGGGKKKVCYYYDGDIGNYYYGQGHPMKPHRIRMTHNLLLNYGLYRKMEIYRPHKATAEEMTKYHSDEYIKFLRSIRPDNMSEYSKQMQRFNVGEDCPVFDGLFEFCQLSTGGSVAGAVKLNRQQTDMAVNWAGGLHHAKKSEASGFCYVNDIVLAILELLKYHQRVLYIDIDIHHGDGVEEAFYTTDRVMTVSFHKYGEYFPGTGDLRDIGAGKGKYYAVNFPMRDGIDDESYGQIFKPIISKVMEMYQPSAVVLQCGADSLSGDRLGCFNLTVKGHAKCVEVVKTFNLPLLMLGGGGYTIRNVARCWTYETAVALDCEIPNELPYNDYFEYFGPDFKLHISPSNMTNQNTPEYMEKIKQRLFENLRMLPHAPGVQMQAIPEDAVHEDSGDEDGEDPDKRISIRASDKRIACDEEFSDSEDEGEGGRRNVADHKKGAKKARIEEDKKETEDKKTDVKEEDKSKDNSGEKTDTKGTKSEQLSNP

| SMILES | Ki (Histone deacetylase 11) | Ki [1] | Ki (Histone deacetylase 3) | Ki (Histone deacetylase 8; read-out: Ki) | Ki (Histone deacetylase 1) | Ki [2] | Ki (Histone deacetylase 2) | Ki ([1]; read-out: Ki) | inhibition [3] | Ki (Histone deacetylase 8) | inhibition [4] | growth inhibition (GI) (EB-3) | GI50 [5] |
| --- | --- | --- | --- | --- | --- | --- | --- | --- | --- | --- | --- | --- | --- |
| CC(C)[C@H]1NC(=O)[C@@H](C)[C@@H](C/C=C\CCC(N)=O)NC(=O)[C@@H](Cc2ccc(O)cc2)NC(=O)[C@@H](C)NC1=O |  |  |  |  |  |  |  |  |  |  |  | inactive |  |
| CC(C)[C@H]1NC(=O)[C@@H](C)[C@@H](C/C=C\CCC(=O)O)NC(=O)[C@@H](Cc2ccccc2)NC(=O)[C@@H](C)NC1=O |  |  |  |  |  |  |  |  |  |  |  | inactive |  |
| CCC(=O)CCCCC[C@@H]1NC(=O)[C@H]2CCCCN2C(=O)[C@H]([C@@H](C)CC)NC(=O)[C@H](Cc2cn(OC)c3ccccc23)NC1=O [APICIDIN] |  |  |  |  |  |  |  |  |  |  |  |  | 800 nM |
| CC(C)[C@H]1NC(=O)C[C@@H](C/C=C\CCC(=O)O)NC(=O)[C@@H](Cc2ccccc2)NC(=O)[C@@H](C)NC1=O | 1500 nM | Not Active | 800 nM |  | 600 nM | 700 nM | 900 nM |  | < 50% | Not Active | < 50% | inactive |  |
| CC(C)[C@H]1NC(=O)[C@@H](C)[C@@H](C/C=C\CCC(=O)O)NC(=O)[C@@H](Cc2ccc(O)cc2)NC(=O)[C@@H](C)NC1=O |  |  |  |  |  |  |  |  |  |  |  | inactive |  |
| CC(C)[C@H]1NC(=O)C[C@@H](C/C=C\CCC(=O)O)NC(=O)[C@@H](Cc2ccc(O)cc2)NC(=O)[C@@H](C)NC1=O | 800 nM |  | 300 nM |  | 300 nM | 300 nM | 300 nM | 6000 nM |  | Not Active |  | inactive |  |
| CC(C)[C@H]1NC(=O)C[C@@H](CCCCCC(=O)O)NC(=O)[C@@H](Cc2c[nH]c3ccccc23)NC(=O)[C@@H](C)NC1=O | 300 nM |  | 500 nM | 4300 nM | 900 nM | 170 nM | 300 nM | 1900 nM |  |  |  |  |  |

The next lines start with results.

| Ki (Histone deacetylase 11) | Ki [1] | Ki (Histone deacetylase 3) | Ki (Histone deacetylase 8; read-out: Ki) | Ki (Histone deacetylase 1) | Ki [2] | Ki (Histone deacetylase 2) | Ki ([1]; read-out: Ki) | inhibition [3] | Ki (Histone deacetylase 8) | inhibition [4] | SMILES | growth inhibition (GI) (EB-3) | GI50 [5] |
| --- | --- | --- | --- | --- | --- | --- | --- | --- | --- | --- | --- | --- | --- |
| 900 nM | Not Active | 500 nM | 4500 nM | 200 nM | 230 nM | 300 nM |  |  |  |  | CC(C)[C@H]1NC(=O)C[C@@H](C/C=C\CCC(=O)O)NC(=O)[C@@H](Cc2c[nH]c3ccccc23)NC(=O)[C@@H](C)NC1=O | inactive |  |
| 1100 nM |  | 600 nM | 3000 nM | 500 nM | 600 nM | 400 nM | 3700 nM |  |  |  | CC(C)[C@H]1NC(=O)C[C@@H](/C=C/CCCC(=O)O)NC(=O)[C@@H](Cc2c[nH]c3ccccc23)NC(=O)[C@@H](C)NC1=O |  |  |
| 3200 nM | Not Active | 1400 nM | 6000 nM | 1200 nM | 1600 nM | 1700 nM |  | < 50% |  |  | CC(C)[C@H]1NC(=O)C[C@@H](/C=C/CCCC(=O)O)NC(=O)[C@@H](Cc2ccccc2)NC(=O)[C@@H](C)NC1=O |  |  |
| 1000 nM |  | 200 nM |  | 1000 nM | 300 nM | 300 nM | 3000 nM |  | Not Active | < 50% | CC(C)[C@H]1NC(=O)C[C@@H](CCCCCC(=O)O)NC(=O)[C@@H](Cc2ccc(O)cc2)NC(=O)[C@@H](C)NC1=O | inactive |  |
| 1300 nM |  | 500 nM |  | 700 nM | 700 nM | 600 nM | 2200 nM |  | Not Active | < 50% | CC(C)[C@H]1NC(=O)C[C@@H](/C=C/CCCC(=O)O)NC(=O)[C@@H](Cc2ccc(O)cc2)NC(=O)[C@@H](C)NC1=O | inactive |  |
| 2000 nM | Not Active | 700 nM |  | 900 nM | 1000 nM | 800 nM |  | < 50% | Not Active | < 50% | CC(C)[C@H]1NC(=O)C[C@@H](CCCCCC(=O)O)NC(=O)[C@@H](Cc2ccccc2)NC(=O)[C@@H](C)NC1=O |  |  |
